In article PMC3082038 (Cancer Chemotherapy and Pharmacology, 2010):
Marks after values point to notes of the source that are not given here.

What was measured:
Format in all cases: in vivo, human
[1] = Plasma pharmacokinetics of TSU-68 in phase I patients; conditions: for Cmax / half-life / Tmax / AUC / AUC(0-t): human, plasma, oral; for AUC(0-t): 500 mg/m2, AUC0–t
urinary VEGF = test: Angiogenesis-related factor: urinary VEGF
Procedure, shortened: (§1)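 Plasma and urine were collected from patients before treatment and after day 8 and day 28 of oral test compound dosing, and analysed at a central commercial laboratory. ELISA kits were used for human VEGF (plasma and urine), ELAM-1, VCAM-1 and soluble t-PA. Soluble PAI-1 was measured by latex photometric immunoassay. Values are reported as median (range) per time point.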

VCAM-1 = test: Angiogenesis-related factor: VCAM-1
Procedure, shortened: as §1

solid tumors = test: Antitumor effect

Work on `Cc1[nH]c(/C=C2\C(=O)Nc3ccccc32)c(C)c1CCC(=O)O` [TSU-68, (Z)-5-[(1,2-dihydro-2-oxo-3H-indol-3-ylidene)methyl]-2,4-dimethyl-1H-pyrrole-3-propanoic acid] yielded a Cmax ([1]; 400 mg/m2, C max, t.i.d. after meal, 2nd dose, 400 mg/m^2, n=6, mean ± SD) of 9340 ± 4510 ng/mL, a Cmax ([1]; 400 mg/m2, C max, t.i.d. after meal, 84th dose, 400 mg/m^2, n=6, mean ± SD) of 4780 ± 1950 ng/mL and a half-life ([1]; 400 mg/m2, T 1/2, b.i.d. after meal, 1st dose, 400 mg/m^2, n=6, mean ± SD) of 2.94 ± 0.692 h. The half-life ([1]; 400 mg/m2, T 1/2, b.i.d. after meal, 3rd dose, 400 mg/m^2, n=6, mean ± SD) was 3.45 ± 1.37 h, the half-life ([1]; 400 mg/m2, T 1/2, b.i.d. after meal, 56th dose, 400 mg/m^2 (6), mean ± SD) was 2.6 ± 0.527 h and the half-life ([1]; 400 mg/m2, T 1/2, t.i.d. after meal, 1st dose, 400 mg/m^2, N = 1) was 2.61 h. It also gave a half-life ([1]; 400 mg/m2, T 1/2, t.i.d. after meal, 2nd dose, 400 mg/m^2, N = 3, mean ± SD) of 2.41 ± 1.14 h, a half-life ([1]; 400 mg/m2, T 1/2, t.i.d. after meal, 84th dose, 400 mg/m^2, N = 2, mean) of 2.23 h and a Tmax ([1]; 400 mg/m2, T max, b.i.d. after meal, 1st dose, 400 mg/m^2, n=6, mean ± SD) of 2.67 ± 0.817 h. The Tmax ([1]; 400 mg/m2, T max, b.i.d. after meal, 3rd dose, 400 mg/m^2, n=6, mean ± SD) was 2.67 ± 0.817 h, the Tmax ([1]; 400 mg/m2, T max, b.i.d. after meal, 56th dose, 400 mg/m^2, N = 4, mean ± SD) was 2.38 ± 0.75 h and the Tmax ([1]; 400 mg/m2, T max, t.i.d. after meal, 1st dose, 400 mg/m^2, n=6, mean ± SD) was 3.42 ± 1.2 h. The Tmax ([1]; 400 mg/m2, T max, t.i.d. after meal, 2nd dose, 400 mg/m^2, n=6, mean ± SD) was 3 ± 1.79 h, the Tmax ([1]; 400 mg/m2, T max, t.i.d. after meal, 84th dose, 400 mg/m^2, n=6, mean ± SD) was 2.92 ± 1.2 h and the AUC ([1]; 400 mg/m^2 t.i.d., AUC Day 28, Pt 20, Colon ca., t.i.d. 400 mg/m^2 (1,800 mg/day)) was 46800 ng·h/mL. For the same compound, the AUC(0-t) ([1]; b.i.d. after meal, 1st dose, 500 mg/m^2, n=3, mean ± SD) was 103000 ± 45600 ng·h/mL, the AUC(0-t) ([1]; b.i.d. after meal, 56th dose, 500 mg/m^2, n=3, mean ± SD) was 43200 ± 18700 ng·h/mL and the Cmax ([1]; 500 mg/m2, C max, b.i.d. after meal, 1st dose, 500 mg/m^2, n=3, mean ± SD) was 22500 ± 10000 ng/mL. The Cmax ([1]; 500 mg/m2, C max, b.i.d. after meal, 3rd dose, 500 mg/m^2, n=3, mean ± SD) was 8790 ± 2920 ng/mL, the Cmax ([1]; 500 mg/m2, C max, b.i.d. after meal, 56th dose, 500 mg/m^2, n=3, mean ± SD) was 7510 ± 3460 ng/mL and the half-life ([1]; 500 mg/m2, T 1/2, b.i.d. after meal, 1st dose, 500 mg/m^2, n=3, mean ± SD) was 2.35 ± 0.599 h. For the same compound, the half-life ([1]; 500 mg/m2, T 1/2, b.i.d. after meal, 3rd dose, 500 mg/m^2, n=3, mean ± SD) was 3.33 ± 1.16 h, the half-life ([1]; 500 mg/m2, T 1/2, b.i.d. after meal, 56th dose, 500 mg/m^2, N = 1) was 1.82 h and the Tmax ([1]; 500 mg/m2, T max, b.i.d. after meal, 1st dose, 500 mg/m^2, n=3, mean ± SD) was 4 ± 1.73 h. For the same compound, the Tmax ([1]; 500 mg/m2, T max, b.i.d. after meal, 3rd dose, 500 mg/m^2, n=3, mean ± SD) was 4.33 ± 1.53 h, the Tmax ([1]; 500 mg/m2, T max, b.i.d. after meal, 56th dose, 500 mg/m^2, n=3, mean ± SD) was 3.17 ± 1.44 h and the AUC ([1]; 500 mg/m^2 b.i.d., AUC Day 28, Pt 11, Colon ca., b.i.d. 500 mg/m^2 (1,600 mg/day)) was 44600 ng·h/mL. For the same compound, the “T 1/2” value ([1]; t.i.d. after meal, 84th dose, 200 mg/m^2, N = 5, mean ± SD) was 4.773 ± 2.221^e h, the “AUC0–t” value ([1]; t.i.d. after meal, 84th dose, 200 mg/m^2, n=6, mean ± SD) was 24.75 ± 13.69 h and the “Urinary VEGF, median” value (urinary VEGF; day 8, 23 patients) was 144 pg/mL. For the same compound, the “Urinary VEGF, range” value (urinary VEGF; day 8, 23 patients) was under 31 to 1210 pg/mL, the “Urinary VEGF, median” value (urinary VEGF; day 28, 22 patients) was 162.5 pg/mL and the “Urinary VEGF, range” value (urinary VEGF; day 28, 22 patients) was 68 to 730 pg/mL. The “VCAM-1, median” value (VCAM-1; day 8, 23 patients) was 562 ng/mL, the “VCAM-1, range” value (VCAM-1; day 8, 23 patients) was 303–1,140 ng/ml and the “VCAM-1, median” value (VCAM-1; day 28, 22 patients) was 545.5 ng/mL. The “VCAM-1, range” value (VCAM-1; day 28, 22 patients) was 355 to 988 ng/mL, the NC patients (solid tumors; 10/23 evaluable patients) was 43.5% and the Tumor control rate (solid tumors; 10/23 patients) was 43.5%. The PR patient (solid tumors; 23 evaluable patients) was “not found”, the “TTP (time to progression)” value (solid tumors; Pt 1, Cervical ca., b.i.d. 200 mg/m^2 (800 mg/day)) was 162 days and the “TTP (time to progression)” value (solid tumors; Pt 2, NSCLC, b.i.d. 200 mg/m^2 (800 mg/day)) was 64 days. For the same compound, the “TTP (time to progression)” value (solid tumors; Pt 4, SCLC, b.i.d. 400 mg/m^2 (1,200 mg/day)) was at least 29 days, the “TTP (time to progression)” value (solid tumors; Pt 8, Cholecystis ca., b.i.d. 400 mg/m^2 (1,200 mg/day)) was 61 days and the “TTP (time to progression)” value (solid tumors; Pt 9, NSCLC, b.i.d. 400 mg/m^2 (1,200 mg/day)) was at least 29 days. The “TTP (time to progression)” value (solid tumors; Pt 14, Soft tissue sa., t.i.d. 200 mg/m^2 (600 mg/day)) was at least 254 days, the “TTP (time to progression)” value (solid tumors; Pt 17, NSCLC, t.i.d. 200 mg/m^2 (1,200 mg/day)) was 65 days and the “TTP (time to progression)” value (solid tumors; Pt 19, NSCLC, t.i.d. 400 mg/m^2 (2,400 mg/day)) was at least 28 days. The “TTP (time to progression)” value (solid tumors; Pt 20, Colon ca., t.i.d. 400 mg/m^2 (1,800 mg/day)) was at least 217 days, the “TTP (time to progression)” value (solid tumors; Pt 23, Colon ca., t.i.d. 400 mg/m^2 (1,800 mg/day)) was at least 28 days and the Median survival period (solid tumors; all dose levels) was 218 days. The “Median time to progression” value (solid tumors; all dose levels) was 28 days.
